Sampled rows, rich in hits. Any-hit rate of the full collection: about 3.3%.
PMI activator – increases human mannose-6-phosphate isomerase activity; purified human PMI, coupled resazurin fluorescence, 20 min; stronger effect = higher value; 1 = vehicle control, 0 substrate-free wells; activation factor at 20 µM; hit rate 0.005% among 190,000;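 active means activation factor of 2 or more at 20 µM, relative to plate controls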
ROMK mod – human ROMK K+ channel modulation, primary screen; B-score at 10 µM; AID 1918; hit rate 2% among 130,000; Tet-inducible ROMK, thallium flux fluorescence; actives lie on both sides; P48048;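 active means signal ratio slope over the read window, or its plate-corrected B-score, at least 3 SD from the plate mean, either direction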;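 further: B-score of the F/F0 ratio slope over 7 to 12 s after thallium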
ABCG2 inh – inhibitors of human ABCG2 transporter, ABCB1 counter-screen; AID 1325; Q9UNQ0; hit rate 0.1% among 190,000; IgMXP3 cells, JC-1 efflux, flow cytometry; inhibition, % at 6.6 µM;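 active means inhibition above 80%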;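 further: 0% = DMSO and 100% = nicardipine control wells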
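Measure – % inhibition of efflux relative to nicardipine and DMSO · Test system – ABCG2 IgMXP3 and barcoded ABCB1 CCRF-Adr cell mix · Control set – nicardipine as high control, DMSO as low control · Compound – one concentration, 6.6 µM final · Signal – flow cytometry of retained JC-1 fluorescence · Timing – 10 min exposure at 25 °C with rotation, no wash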
ABCB1 inh – inhibitors of human ABCB1 transporter, ABCG2 counter-screen; CCRF-Adr cells, JC-1 efflux, flow cytometry; hit rate 0.067% among 190,000; P08183; inhibition, % at 6.6 µM; in the data active means inhibition above about 40%;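 further: 0% = vehicle and 100% = reference inhibitor; higher value means more JC-1 retained so stronger ABCB1 efflux block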
Target sequence (P08183 whole entry, looked up): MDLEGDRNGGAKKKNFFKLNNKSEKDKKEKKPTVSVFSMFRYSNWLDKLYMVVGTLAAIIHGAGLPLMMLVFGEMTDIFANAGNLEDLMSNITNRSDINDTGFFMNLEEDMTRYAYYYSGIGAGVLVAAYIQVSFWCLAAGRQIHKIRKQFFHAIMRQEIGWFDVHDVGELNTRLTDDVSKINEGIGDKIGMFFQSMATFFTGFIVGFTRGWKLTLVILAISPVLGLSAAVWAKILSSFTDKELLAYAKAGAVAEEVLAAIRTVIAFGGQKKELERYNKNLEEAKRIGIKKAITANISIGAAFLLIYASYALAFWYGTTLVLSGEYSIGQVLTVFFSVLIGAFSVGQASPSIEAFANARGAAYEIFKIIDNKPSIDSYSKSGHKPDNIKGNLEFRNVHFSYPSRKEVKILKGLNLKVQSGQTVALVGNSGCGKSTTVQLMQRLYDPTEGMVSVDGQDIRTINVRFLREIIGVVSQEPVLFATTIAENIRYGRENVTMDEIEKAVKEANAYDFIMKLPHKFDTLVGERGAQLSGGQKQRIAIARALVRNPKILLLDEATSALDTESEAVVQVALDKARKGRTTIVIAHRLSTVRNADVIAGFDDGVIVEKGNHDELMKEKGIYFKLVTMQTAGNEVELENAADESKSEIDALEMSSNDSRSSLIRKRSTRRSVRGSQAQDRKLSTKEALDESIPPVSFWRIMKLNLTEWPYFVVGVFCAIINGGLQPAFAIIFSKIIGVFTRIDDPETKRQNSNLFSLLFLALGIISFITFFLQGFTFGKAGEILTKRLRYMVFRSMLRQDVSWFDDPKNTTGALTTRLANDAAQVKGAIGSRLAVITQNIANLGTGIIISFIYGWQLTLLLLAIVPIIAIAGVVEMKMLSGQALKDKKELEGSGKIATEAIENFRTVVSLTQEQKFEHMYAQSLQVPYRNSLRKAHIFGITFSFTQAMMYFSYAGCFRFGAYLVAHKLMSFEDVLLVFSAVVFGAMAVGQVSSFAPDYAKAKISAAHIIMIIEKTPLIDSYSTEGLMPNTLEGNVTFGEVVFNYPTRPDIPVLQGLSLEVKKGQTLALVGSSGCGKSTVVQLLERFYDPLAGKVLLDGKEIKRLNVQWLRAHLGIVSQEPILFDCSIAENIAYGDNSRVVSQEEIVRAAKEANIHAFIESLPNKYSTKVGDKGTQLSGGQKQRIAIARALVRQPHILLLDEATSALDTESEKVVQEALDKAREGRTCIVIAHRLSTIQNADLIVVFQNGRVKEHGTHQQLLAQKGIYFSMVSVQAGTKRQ
PMI act hi M6P – activators of human phosphomannose isomerase at near-saturating mannose 6-phosphate. P34949. coupled PMI enzyme assay, resazurin fluorescence, 20 min; stronger effect = higher value; 1 = untreated enzyme, 0 = substrate-free blank. activation factor at 20 µM. hit rate 0.34% among 190,000;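 active means activation factor of 2 or more at 20 µM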
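test system = human PMI in coupled enzyme assay | medium = HEPES-buffered pH 7.4 with magnesium and detergent | also added = 1.0 mM mannose-6-phosphate substrate with 0.22 mM NADP+ | compound = 20 µM single dose | times = 20 min incubation at room temperature | measured by = resorufin fluorescence (Ex 544/Em 590 nm) from resazurin via diaphorase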
Cl transport mod – KCC2 (human) Cl- transport modulation; hit rate 2.2% among 190,000; B-score of Tl+ flux slope (higher = more flux/activation; lower = inhibition) at 10 µM; Q9H2X9; KCC2 cells, thallium flux FluoZin-2 fluorescence;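 active means thallium flux slope and its plate-corrected score both differing from the plate sample mean at a set confidence after two filtering rounds, in either direction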;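 further: slope of fluorescence scaled to starting intensity during 10 to 20 s after thallium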
ROMK retest – human ROMK channel modulation, retest confirmation | shares compounds with ROMK mod | ROMK thallium flux, fluorescence ratio; stronger effect = lower value | hit rate 54% among 3,000 | normalized thallium flux (F/F0 slope) at 10 µM;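 active means Flux at 10 µM at least 3 SD below or above vehicle control mean in one or both replicates; inconclusive means no clear call, values can overlap the other calls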
Numbers without * were called inactive; ? = inconclusive; . = not tested or not shown.

SMILES	PMI activator	ROMK mod	ABCG2 inh	ABCB1 inh	PMI act hi M6P	Cl transport mod	ROMK retest
O=C(NC1CC1)c1ccc2c(Cl)c3c(nc2c1)CCCC3	0.9	.	17.3	0.8	1	-0.374	.
Cc1cccc(-n2ncc3c(N(C)Cc4ccccc4)ncnc32)c1	.	.	.	.	.	0.00711	.
Cc1ccc(C)n1-c1ccc(-n2cnnn2)cc1	1	.	8.5	0.7	1.1	0.323	0.0567*
CN=C(Nc1cccc(Cl)c1)SC1CC(=O)N(c2ccc(OC)cc2)C1=O (configuration not stated)	0.8	-1	2.2	0.4	0.9	1.44	.
CCC1SC2=NC(C)=C(C(=O)OCCOC)C(/C=C/c3ccccc3OC)N2C1=O (configuration not stated)	0.9	.	2.4	3.0	1	-1.25	0.0587*
CC(C)[C@@H](C(=O)N1CCNCC1)n1cc(CCO)nn1	1.1	.	1.1	0.4	1.1	-0.481	.
Cc1ccc(-c2nn(-c3ccccc3)cc2NC(=O)CCl)cc1	1.3	0.00238	17.2	1.4	1.2	0.431	.
O=C(NC1CCCCC1)C(=S)NCCc1ccccc1	1	0.0151	4.5	1.0	1.1	0.795	.
CC1=NOC(=O)/C1=C\c1ccc(-c2cc(Cl)ccc2Cl)o1	0.9	-3.7*	-1.2	-0.5	1	0.815	?
CN(C)CCNS(=O)(=O)c1ccc(N2CCN(c3ccc(F)cc3)CC2)c([N+](=O)[O-])c1	0.8	-3.98*	48.7	3.8	0.9	-1.98	0.0645*
O=C(N/N=C1/SCC(=O)N1Cc1ccco1)c1ccccc1F	1	-0.872	4.9	0.5	1	0.556	.
Cc1c(C(=O)O)cccc1-c1ccc(/C=N/Nc2ccc(Br)cc2)o1	1.6	1.65*	-6.2	-1.0	2.2*	-1.27	0.1*
O=C(CN1C(=O)NC2(CCCC2)C1=O)N1CCc2ccccc2C1	1	2.22*	0.5	-0.2	0.9	-0.135	0.0869
O=C(c1ccco1)N1CCN(c2ncnc3c2nnn3Cc2ccccc2Cl)CC1	1.1	-5.06*	8.1	3.1	1	0.407	0.0701
c1ccc2c(-c3ccncc3)c[nH]c2c1	1	3.95*	3.1	0.4	1	.	0.0912
CCCOC(=O)c1cc(NC(=O)/C=C/c2ccccc2)ccc1O	0.8	0.271	1.4	0.0	0.9	.	.
CCOC(=O)N1CCN(S(=O)(=O)c2ccc3c(c2)SCC(=O)N3)CC1	1	-4.29*	6.0	2.5	1	.	0.0611*
CCc1ccc(C(=O)OCC(=O)c2c(N)n(CC(C)C)c(=O)n(C)c2=O)cc1	1.1	-10.6*	-0.7	0.1	1.1	.	0.0816
Cc1ccccc1OCc1n(CC(=O)OC2CC(C)CCC2C(C)C)c2ccccc2[n+]1C (configuration not stated)	1.1	.	0.6	0.6	1.1	-0.961	0.0417*
O=C(NC1CCCCC1)C(c1cccnc1)N(C(=O)c1ccc(Cl)nc1)C1CCCCC1 (configuration not stated)	1.1	.	-0.8	0.5	1.1	0.695	.
CCOC(=O)N1CCN(S(=O)(=O)c2ccc3c(c2)SC(C)C(=O)N3)CC1 (configuration not stated)	1.1	.	2.8	1.6	1.1	-0.0791	0.0674*
N#C/C(=C\c1cccs1)C(=O)c1ccccc1Cl	.	.	.	.	.	-1.15	0.0517*
CC(C)(C)C(=O)c1cnc(Nc2ccccc2Cl)s1	1	5.41*	5.2	0.7	0.9	-1.42	0.0903
COc1ccc(CN(C)C2c3ccccc3-c3ccccc32)cc1	0.8	-0.288	12.9	1.4	0.9	0.606	.
CCCCOn1c(C)c(C(=O)OCC)c2c3no[n+]([O-])c3ccc21	0.9	.	44.9	4.4	1	-0.311	.
SMILES	PMI activator	ROMK mod	ABCG2 inh	ABCB1 inh	PMI act hi M6P	Cl transport mod	ROMK retest
Cc1ccc(S(=O)(=O)NCc2c(Cl)cccc2Oc2ccccc2)cc1	.	1.26	.	.	.	0.897	.
COc1cnc(-c2ccccn2)nc1Sc1ccc(C)cc1	1.1	-4.44*	-2.0	-1.4	1.1	.	?
Cc1ccc(NC(=S)N(CCCN2CCCC2)Cc2cccn2Cc2ccc(Cl)cc2)cc1C	0.9	-2.8*	2.0	1.1	0.9	0	0.062*
Cc1noc(C)c1COc1ccc(C(=O)OCC(=O)Nc2ccc3c(c2)OCO3)cc1	0.9	.	2.1	0.3	0.8	0.645	0.0721
CCOc1cc(/C=N/n2cnnc2)cc(Br)c1O	1	.	1.6	0.2	1	1.42	0.0775
COc1ccc(C(=O)Nc2ccccc2C(=O)O)cc1Cl	1	0.0627	9.4	1.2	1	-2.14	.
CN(C)S(=O)(=O)c1cccc(NC(=S)Nc2cc(Cl)cc(Cl)c2)c1	1	0.628	-3.8	-1.2	1.1	-1	.
CCC(=O)N1CCN(c2ccccc2NC(=O)c2ccc(-c3cccc([N+](=O)[O-])c3)o2)CC1	1	.	20.9	16.0	1	-0.0948	.
COc1ccc(NS(=O)(=O)c2ccc(N3CCCC3=O)cc2)cn1	1	2.32*	-3.1	-0.6	1	0.055	0.0813
C/C(=C\c1ccccc1)C(=O)Nc1nccs1	1	1.08*	0.6	-0.4	0.9	-0.37	?
COc1ccc(CNC(=O)c2csc(Cc3ccccc3)n2)cc1	0.9	.	0.4	0.1	0.9	.	0.0743
O=C(COC(=O)C1CC2C=CC1C2)Nc1cccc(S(=O)(=O)N2CCOCC2)c1 (configuration not stated)	.	.	.	.	.	0.73	0.0869
O=C(/C=C/c1ccco1)NC(=S)Nc1ccccc1N1CCOCC1	1.1	-0.927	2.4	0.9	1.1	-0.755	.
CCOC(=O)C(=Cc1cc(=O)c(OC)co1)C(=O)OCC	1	-4.06*	1.8	1.2	0.9	0.87	0.0476*
CCN(CC)CCNC(=O)c1[nH]c2ccc(OCc3ccccc3)cc2c1C	1	-4.96*	1.2	0.2	1	.	0.0626*
COC(=O)/C(=C/c1c[nH]c2ccccc12)[N+](=O)[O-]	1	-3.84*	-3.8	-2.7	0.9	-0.348	0.0625*
CCOC(=O)N1CCC(NCc2c(C(=O)N(C)Cc3ccccc3)nc3ccccn23)CC1	0.9	0.459	0.2	0.6	0.9	.	.
CCCCOc1ccc(Br)cc1CSC(=N)N	1.1	-3.95*	7.4	1.3	1	-0.66	0.0575*

Screens from PubChem BioAssay.
